Converted amounts (≈) assume the structure as drawn.
Experiments:
Clostridioides difficile [1] = assay: Antibacterial activity against Clostridium difficile NSW132 RT027 incubated for 48 hrs by CLSI method; format: functional; settings: NSW132 RT027, 48 h
Outline: (§1)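 Broth microdilution per CLSI anaerobe method in pre-reduced (2-4 h) Brucella broth with haemin and vitamin K, 35 °C anaerobically for 48 h. Compounds from 5 mg/mL DMSO stocks, twofold dilutions in water mixed with double-strength broth; final 0.25–128 μg/mL. […] Triplicate; modal MIC read visually as lowest concentration inhibiting growth.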

Clostridioides difficile [2] = assay: Antibacterial activity against Clostridium difficile ATCC 700057 incubated for 48 hrs by CLSI method; format: functional; settings: ATCC 700057, 48 h; outline: as §1
Streptococcus pneumoniae [3] = assay: Antibacterial activity against Streptococcus pneumoniae ATCC 49619 incubated for 24 hrs by CLSI method; format: functional; settings: ATCC 49619, 24 h
Outline: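 CLSI broth microdilution in MHB with 2.5% lysed horse blood, 5% CO2, 35 °C, 24 h. Compounds from 5 mg/mL DMSO stocks diluted in water plus double-strength broth; final 0.25–128 μg/mL. […] Triplicate; modal MIC read visually as lowest growth-inhibiting concentration.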

Staphylococcus aureus [4] = assay: Antimicrobial activity against Staphylococcus aureus ATCC 29213 incubated for 24 hrs by CLSI method; format: functional; settings: ATCC 29213, 24 h
Outline: (§2)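 Broth microdilution per CLSI aerobic guidance in Mueller Hinton broth, ambient air, 35 °C for 24 h. DMSO stocks were diluted in water, then serially diluted with double-strength broth inoculum added, for final 0.25–128 μg/mL. […] MIC was read visually as the lowest concentration inhibiting growth; the modal value of triplicates was recorded.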

Staphylococcus aureus [5] = assay: Antibacterial activity against methicillin-resistant Staphylococcus aureus NCTC 10442 incubated for 24 hrs by CLSI method; format: functional; settings: NCTC 10442, 24 h; outline: as §2
Enterococcus faecalis [6] = assay: Antibacterial activity against Enterococcus faecalis ATCC 29212 incubated for 24 hrs by CLSI method; format: functional; settings: ATCC 29212, 24 h
Staphylococcus aureus [7] = assay: Antimicrobial activity against methicillin-resistant Staphylococcus aureus ATCC 43300 incubated for 18 hrs by CLSI method; format: functional; settings: ATCC 43300, 18 h
Staphylococcus aureus [8] = assay: Antimicrobial activity against methicillin-resistant Staphylococcus aureus clinical isolate incubated for 18 hrs by CLSI method; format: functional
Staphylococcus aureus [9] = assay: Antimicrobial activity against glycopeptide intermediate susceptible Staphylococcus aureus NRS17 incubated for 18 hrs by CLSI method; format: functional; settings: NRS17, 18 h
Staphylococcus aureus [10] = assay: Antimicrobial activity against glycopeptide intermediate susceptible/methicillin-resistant Staphylococcus aureus NRS1 incubated for 18 hrs by CLSI method; format: functional; settings: NRS1, 18 h
Staphylococcus aureus [11] = assay: Antimicrobial activity against methicillin-resistant Staphylococcus aureus clinical isolate with reduced daptomycin susceptibility incubated for 18 hrs by CLSI method; format: functional
Staphylococcus aureus [12] = assay: Antimicrobial activity against vancomycin resistant Staphylococcus aureus NARSA VRS10 incubated for 18 hrs by CLSI method; format: functional; settings: NARSA VRS10, 18 h
Streptococcus pneumoniae [13] = assay: Antibacterial activity against MDR Streptococcus pneumoniae ATCC 700677 incubated for 18 hrs by CLSI method; format: functional; settings: ATCC 700677, 18 h
Enterococcus faecalis [14] = assay: Antimicrobial activity against vancomycin-resistant Enterococcus faecalis clinical isolate incubated for 18 hrs by CLSI method; format: functional
Escherichia coli [15] = assay: Antibacterial activity against Escherichia coli ATCC 25922 incubated for 18 hrs by CLSI method; format: functional
Outline: (§3)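 Screen run by CO-ADD: mid-log cultures in cation-adjusted MHB, 5 × 10^5 CFU/mL, compounds at up to 32 μg/mL in 1:2 serial dilutions (8 steps), final DMSO ≤0.5%, duplicate. 37 °C for 18 h without shaking; OD600 read against media-only and untreated-bacteria references. MIC = lowest concentration giving ≥80% inhibition; colistin standard.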

Klebsiella pneumoniae = assay: Antibacterial activity against Klebsiella pneumoniae 700603 incubated for 18 hrs by CLSI method; format: functional; outline: as §3
Pseudomonas aeruginosa = assay: Antimicrobial activity against Pseudomonas aeruginosa ATCC 27853 incubated for 18 hrs by CLSI method; format: functional; outline: as §3
Acinetobacter baumannii = assay: Antimicrobial activity against Acinetobacter baumannii ATCC 19606 incubated for 18 hrs by CLSI method; format: functional; settings: ATCC 19606 = CIP 70.34 = JCM 6841; outline: as §3
Escherichia coli [16] = assay: Induction of cytoplasmic membrane depolarization in Escherichia coli NCTC 10418 at 64 ug/ml incubated for 30 mins by diSC35 staining based fluorescence assay relative to control; format: functional
Outline: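 Mid-log cells (1.5 McFarland) loaded with 4 µM diSC3(5) in the dark at room temperature: S. aureus in PBS 30 min; E. coli in 5 mM HEPES/20 mM glucose pH 7.2 for 60 min, then 100 mM KCl and 0.5 mM EDTA. Baseline fluorescence (ex 620/em 670 nm) ~8 min, then compound added (final 32 µg/mL S. aureus, 64 µg/mL E. coli), tracked ~30 min.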

Staphylococcus aureus [17] = assay: Bactericidal activity against exponential phase of Staphylococcus aureus ATCC 29213 assessed as reduction in bacterial count at 4 ug/ml measured at 2 hrs by time-kill kinetics assay; format: functional, organism-based
Escherichia coli [18] = assay: Induction of plasma membrane permeabilization in Escherichia coli NCTC 10418 at 64 ug/ml measured for 30 mins by propidium iodide staining based fluorescence assay relative to control; format: functional, organism-based

Molecule | MIC (Clostridioides difficile [1]) | MIC (Clostridioides difficile [2]) | MIC (Streptococcus pneumoniae [3]) | MIC (Staphylococcus aureus [4]) | MIC (Staphylococcus aureus [5]) | MIC (Enterococcus faecalis [6]) | MIC (Staphylococcus aureus [7]) | MIC (Staphylococcus aureus [8]) | MIC (Staphylococcus aureus [9]) | MIC (Staphylococcus aureus [10]) | MIC (Staphylococcus aureus [11]) | MIC (Staphylococcus aureus [12]) | MIC (Streptococcus pneumoniae [13]) | MIC (Enterococcus faecalis [14]) | also measured
CC(C)CCOc1ccc2ccccc2c1-c1c(OCc2cn(C[C@@H](CCCCN)NC(=O)Cc3ccc4c(c3)OCO4)nn2)ccc2ccccc12.Cl | 32 µg/mL | 32 µg/mL | 16 µg/mL | 8 µg/mL | 8 µg/mL | 8 µg/mL | 8 µg/mL | > 32 µg/mL | 16 µg/mL | 8 to 16 µg/mL | 8 µg/mL | 8 to 16 µg/mL | 8 to 16 µg/mL | 4 µg/mL | 
CCCCCCCCCC(=O)N[C@@H](Cc1c[nH]c2ccccc12)C(=O)N[C@H](CC(N)=O)C(=O)N[C@@H](CC(=O)O)C(=O)N[C@@H]1C(=O)NCC(=O)N[C@@H](CCCN)C(=O)N[C@@H](CC(=O)O)C(=O)N[C@H](C)C(=O)N[C@@H](CC(=O)O)C(=O)NCC(=O)N[C@H](CO)C(=O)N[C@@H]([C@H](C)CC(=O)O)C(=O)N[C@@H](CC(=O)c2ccccc2N)C(=O)O[C@@H]1C |  |  |  |  |  |  | 0.5 to 1 µg/mL (≈ 0.309 to 0.617 µM) | 2 µg/mL (≈ 1.23 µM) | 8 µg/mL (≈ 4.94 µM) | 8 µg/mL (≈ 4.94 µM) | 4 µg/mL (≈ 2.47 µM) | 2 µg/mL (≈ 1.23 µM) | 1 to 2 µg/mL (≈ 0.617 to 1.23 µM) | 8 µg/mL (≈ 4.94 µM) | 
CC(C)CCOc1ccc2ccccc2c1-c1c(OCc2cn(C[C@@H](CCCCN)NC(=O)[C@@H](CCCNC(=N)N)NC(=O)Cc3ccc4c(c3)OCO4)nn2)ccc2ccccc12.Cl.Cl | 32 µg/mL | 8 µg/mL | 4 µg/mL | 4 µg/mL | 4 µg/mL | 4 µg/mL | 2 µg/mL | 4 µg/mL | 4 µg/mL | 2 to 4 µg/mL | 4 µg/mL | 4 µg/mL | 2 µg/mL | 2 µg/mL | 
COLISTIN |  |  |  |  |  |  |  |  |  |  |  |  |  |  | MIC (Escherichia coli [15]): 0.125 µg/mL; MIC (Klebsiella pneumoniae): 0.25 µg/mL; MIC (Pseudomonas aeruginosa): 0.25 µg/mL; MIC (Acinetobacter baumannii): 0.25 µg/mL; Activity (Escherichia coli [16]): 400%; Activity (Staphylococcus aureus [17]): < 1000 CFU/mL; Activity (Escherichia coli [18]): 75%

Reference: ChEMBL document CHEMBL4390663, “Cationic biaryl 1,2,3-triazolyl peptidomimetic amphiphiles: synthesis, antibacterial evaluation and preliminary mechanism of action studies” (Eur J Med Chem, 2019)
